Reference: the M2OR odorant receptor database
Changes are numbered by the printed parent chain.

Columns and labels:
Conditions in all cases: stereoisomer not certain
Or10j5 (Mus musculus) = target: T1, Or10j5 (Mus musculus) (UniProt Q62007)
T1 sequence (whole entry): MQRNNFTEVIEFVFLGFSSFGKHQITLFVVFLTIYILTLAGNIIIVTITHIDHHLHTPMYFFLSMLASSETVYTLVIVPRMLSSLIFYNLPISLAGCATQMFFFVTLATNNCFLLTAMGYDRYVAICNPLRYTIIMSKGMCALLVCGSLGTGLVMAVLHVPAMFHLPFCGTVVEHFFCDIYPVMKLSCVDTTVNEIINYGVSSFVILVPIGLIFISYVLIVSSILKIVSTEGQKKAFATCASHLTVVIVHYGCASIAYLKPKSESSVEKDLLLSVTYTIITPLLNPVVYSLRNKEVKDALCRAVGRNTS
How it was run: (§1)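 Assay methods differ from source to source, frequently being transient luciferase assays in mammalian cell lines. For each receptor–molecule pair, the label responsive (active) applies when the original authors judged the measured signal statistically different from baseline, and non-responsive (inactive) applies otherwise.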

OR9Q1 (Homo sapiens) = target: T2, OR9Q1 (Homo sapiens) (UniProt Q8NGQ5)
T2 sequence (whole entry): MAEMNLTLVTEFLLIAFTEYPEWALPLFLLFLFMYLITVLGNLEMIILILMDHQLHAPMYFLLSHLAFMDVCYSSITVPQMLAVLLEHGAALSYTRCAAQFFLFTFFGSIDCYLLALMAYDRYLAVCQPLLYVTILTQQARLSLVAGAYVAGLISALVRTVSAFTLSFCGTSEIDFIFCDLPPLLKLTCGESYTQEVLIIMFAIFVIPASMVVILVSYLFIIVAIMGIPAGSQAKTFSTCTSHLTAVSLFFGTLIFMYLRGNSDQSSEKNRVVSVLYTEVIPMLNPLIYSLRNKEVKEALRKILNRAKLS
How it was run: as §1

OR9Q1 A83T = system: T3, OR9Q1 A83T
T3 sequence (whole entry): T2 sequence (whole entry) with A83T
How it was run: as §1

OR9Q2 (Homo sapiens) = target: T4, OR9Q2 (Homo sapiens) (UniProt Q8NGE9)
T4 sequence (whole entry): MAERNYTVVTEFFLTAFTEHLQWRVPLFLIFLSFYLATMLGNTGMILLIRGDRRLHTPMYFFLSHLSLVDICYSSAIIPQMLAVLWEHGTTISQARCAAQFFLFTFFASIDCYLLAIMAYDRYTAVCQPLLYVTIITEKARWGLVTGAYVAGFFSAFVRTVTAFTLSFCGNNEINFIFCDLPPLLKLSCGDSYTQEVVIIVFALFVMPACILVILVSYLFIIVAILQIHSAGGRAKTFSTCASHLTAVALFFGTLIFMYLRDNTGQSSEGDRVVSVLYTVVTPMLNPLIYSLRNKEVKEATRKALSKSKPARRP
How it was run: as §1

OR9Q2 C179R = system: T5, OR9Q2 C179R
T5 sequence (whole entry): T4 sequence (whole entry) with C179R
How it was run: as §1

Or1m1 (Mus musculus) = target: T6, Or1m1 (Mus musculus) (UniProt Q8VFM9)
T6 sequence (whole entry): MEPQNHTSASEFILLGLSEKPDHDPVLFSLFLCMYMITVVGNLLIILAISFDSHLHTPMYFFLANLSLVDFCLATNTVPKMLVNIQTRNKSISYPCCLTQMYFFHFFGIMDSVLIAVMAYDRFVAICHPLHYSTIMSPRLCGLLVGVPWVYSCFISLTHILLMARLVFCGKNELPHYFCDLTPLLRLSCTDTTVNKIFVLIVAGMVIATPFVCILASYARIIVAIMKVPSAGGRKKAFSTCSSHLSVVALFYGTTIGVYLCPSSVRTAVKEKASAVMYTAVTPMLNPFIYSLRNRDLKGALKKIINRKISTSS
How it was run: as §1

Or2c1 (Mus musculus) = target: T7, Or2c1 (Mus musculus) (UniProt P23275)
T7 sequence (whole entry): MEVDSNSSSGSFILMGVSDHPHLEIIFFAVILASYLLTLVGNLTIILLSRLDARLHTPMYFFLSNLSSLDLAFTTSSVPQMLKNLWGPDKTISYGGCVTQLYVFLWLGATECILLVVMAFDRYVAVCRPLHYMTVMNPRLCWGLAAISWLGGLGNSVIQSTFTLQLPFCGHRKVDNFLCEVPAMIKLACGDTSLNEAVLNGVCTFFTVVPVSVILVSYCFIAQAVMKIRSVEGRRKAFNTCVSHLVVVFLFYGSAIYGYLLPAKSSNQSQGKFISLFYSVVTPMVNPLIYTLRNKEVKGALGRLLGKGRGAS
How it was run: as §1

Or5ar1 (Mus musculus) = target: T8, Or5ar1 (Mus musculus) (UniProt Q8VGS3)
T8 sequence (whole entry): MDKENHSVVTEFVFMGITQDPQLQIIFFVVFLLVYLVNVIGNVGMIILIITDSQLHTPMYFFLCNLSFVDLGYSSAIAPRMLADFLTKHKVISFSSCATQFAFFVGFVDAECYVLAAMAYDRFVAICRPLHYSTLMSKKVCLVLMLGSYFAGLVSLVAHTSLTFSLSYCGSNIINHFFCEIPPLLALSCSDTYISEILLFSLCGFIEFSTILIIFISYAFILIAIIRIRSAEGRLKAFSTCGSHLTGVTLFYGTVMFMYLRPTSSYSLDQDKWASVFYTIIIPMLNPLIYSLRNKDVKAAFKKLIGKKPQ
How it was run: as §1

Or5an6 (Mus musculus) = target: T9, Or5an6 (Mus musculus) (UniProt Q8VFV4)
T9 sequence (whole entry): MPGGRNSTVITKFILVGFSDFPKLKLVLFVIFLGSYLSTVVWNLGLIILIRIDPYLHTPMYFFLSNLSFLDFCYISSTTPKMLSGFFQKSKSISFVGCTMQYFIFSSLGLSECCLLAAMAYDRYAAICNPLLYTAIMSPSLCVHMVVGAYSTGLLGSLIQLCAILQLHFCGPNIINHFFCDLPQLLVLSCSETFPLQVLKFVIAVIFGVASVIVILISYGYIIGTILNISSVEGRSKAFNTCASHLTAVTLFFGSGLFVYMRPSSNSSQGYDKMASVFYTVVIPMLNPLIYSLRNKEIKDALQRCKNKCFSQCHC
How it was run: as §1

O=C(O)CCCCCC(=O)O
odorant receptor agonist call (Or10j5 (Mus musculus)): inactive

CC1=C(O)C(=O)OC1C (stereo unspecified)
odorant receptor agonist call (OR9Q1 (Homo sapiens)): inactive | odorant receptor agonist call (OR9Q1 A83T): inactive | odorant receptor agonist call (OR9Q2 (Homo sapiens)): inactive | odorant receptor agonist call (OR9Q2 C179R): inactive

C=CCOC(=O)CCCCCC
odorant receptor agonist call (Or1m1 (Mus musculus)): inactive | odorant receptor agonist call (Or2c1 (Mus musculus)): inactive | odorant receptor agonist call (Or5ar1 (Mus musculus)): inactive

C=C(C)C1CCC(C)C(=O)C1 (stereo unspecified)
odorant receptor agonist call (Or1m1 (Mus musculus)): inactive | odorant receptor agonist call (Or2c1 (Mus musculus)): inactive | odorant receptor agonist call (Or5ar1 (Mus musculus)): inactive

CC1CC=CCCCCCCCCCC(=O)C1 (stereo unspecified)
odorant receptor agonist call (Or1m1 (Mus musculus)): inactive | odorant receptor agonist call (Or5an6 (Mus musculus)): active | odorant receptor agonist call (Or5ar1 (Mus musculus)): inactive

O=C1CCOc2ccccc21
odorant receptor agonist call (Or1m1 (Mus musculus)): inactive | odorant receptor agonist call (Or2c1 (Mus musculus)): inactive | odorant receptor agonist call (Or5ar1 (Mus musculus)): inactive

CCCCCC=O
odorant receptor agonist call (Or1m1 (Mus musculus)): inactive | odorant receptor agonist call (Or2c1 (Mus musculus)): inactive | odorant receptor agonist call (Or5ar1 (Mus musculus)): inactive

CCCCC(=O)CC
odorant receptor agonist call (Or1m1 (Mus musculus)): inactive | odorant receptor agonist call (Or2c1 (Mus musculus)): inactive | odorant receptor agonist call (Or5ar1 (Mus musculus)): inactive

CCCCC(C)=O
odorant receptor agonist call (Or1m1 (Mus musculus)): inactive | odorant receptor agonist call (Or2c1 (Mus musculus)): inactive | odorant receptor agonist call (Or5ar1 (Mus musculus)): inactive

CCCC(C)=O
odorant receptor agonist call (Or10j5 (Mus musculus)): inactive | odorant receptor agonist call (Or2c1 (Mus musculus)): inactive | odorant receptor agonist call (Or5ar1 (Mus musculus)): inactive

CCCCCCCC(=O)[O-].[H+]
odorant receptor agonist call (Or10j5 (Mus musculus)): active | odorant receptor agonist call (Or2c1 (Mus musculus)): active | odorant receptor agonist call (Or5ar1 (Mus musculus)): inactive

O=C(c1ccccc1)c1ccccc1
odorant receptor agonist call (Or1m1 (Mus musculus)): inactive | odorant receptor agonist call (Or2c1 (Mus musculus)): inactive | odorant receptor agonist call (Or5ar1 (Mus musculus)): inactive

CCCCCCCCCS
odorant receptor agonist call (Or1m1 (Mus musculus)): inactive | odorant receptor agonist call (Or2c1 (Mus musculus)): inactive | odorant receptor agonist call (Or5ar1 (Mus musculus)): inactive

O=C1Cc2ccccc2O1
odorant receptor agonist call (Or1m1 (Mus musculus)): inactive | odorant receptor agonist call (Or2c1 (Mus musculus)): active | odorant receptor agonist call (Or5ar1 (Mus musculus)): inactive

CC(=O)C1(C)CC2=C(CCCC2(C)C)CC1C (stereo unspecified)
odorant receptor agonist call (Or1m1 (Mus musculus)): inactive | odorant receptor agonist call (Or5ar1 (Mus musculus)): inactive

CCCCCCCCC(=O)O
odorant receptor agonist call (Or1m1 (Mus musculus)): inactive | odorant receptor agonist call (Or2c1 (Mus musculus)): active | odorant receptor agonist call (Or5ar1 (Mus musculus)): inactive

CCC(=O)O
odorant receptor agonist call (Or1m1 (Mus musculus)): inactive | odorant receptor agonist call (Or2c1 (Mus musculus)): inactive | odorant receptor agonist call (Or5ar1 (Mus musculus)): inactive

CC(=O)OCC=C(C)C
odorant receptor agonist call (Or1m1 (Mus musculus)): inactive | odorant receptor agonist call (Or2c1 (Mus musculus)): inactive | odorant receptor agonist call (Or5ar1 (Mus musculus)): active

CC(C)=CCCC(C)CCO (stereo unspecified)
odorant receptor agonist call (Or1m1 (Mus musculus)): inactive | odorant receptor agonist call (Or2c1 (Mus musculus)): inactive | odorant receptor agonist call (Or5ar1 (Mus musculus)): inactive

CCCCCCCCO
odorant receptor agonist call (Or1m1 (Mus musculus)): inactive | odorant receptor agonist call (Or2c1 (Mus musculus)): inactive | odorant receptor agonist call (Or5ar1 (Mus musculus)): inactive

CCCCOC=O
odorant receptor agonist call (Or1m1 (Mus musculus)): inactive | odorant receptor agonist call (Or2c1 (Mus musculus)): inactive | odorant receptor agonist call (Or5ar1 (Mus musculus)): inactive

CC12CCC(CC1=O)C2(C)C (stereo unspecified)
odorant receptor agonist call (Or1m1 (Mus musculus)): inactive | odorant receptor agonist call (Or2c1 (Mus musculus)): inactive | odorant receptor agonist call (Or5ar1 (Mus musculus)): inactive

CC(=O)OCc1ccccc1
odorant receptor agonist call (Or1m1 (Mus musculus)): inactive | odorant receptor agonist call (Or2c1 (Mus musculus)): inactive | odorant receptor agonist call (Or5ar1 (Mus musculus)): inactive

CC(=O)Oc1ccccc1
odorant receptor agonist call (Or1m1 (Mus musculus)): inactive | odorant receptor agonist call (Or2c1 (Mus musculus)): inactive | odorant receptor agonist call (Or5ar1 (Mus musculus)): inactive

CCCCCCCC(C)=O
odorant receptor agonist call (Or1m1 (Mus musculus)): inactive | odorant receptor agonist call (Or2c1 (Mus musculus)): inactive | odorant receptor agonist call (Or5ar1 (Mus musculus)): inactive

COc1cc(C(=O)O)ccc1O
odorant receptor agonist call (Or1m1 (Mus musculus)): inactive | odorant receptor agonist call (Or2c1 (Mus musculus)): inactive | odorant receptor agonist call (Or5ar1 (Mus musculus)): inactive

CCCCCC1=C(C)CCC1=O
odorant receptor agonist call (Or1m1 (Mus musculus)): inactive | odorant receptor agonist call (Or2c1 (Mus musculus)): inactive | odorant receptor agonist call (Or5ar1 (Mus musculus)): inactive

CCCC(=O)C(C)=O
odorant receptor agonist call (Or1m1 (Mus musculus)): inactive | odorant receptor agonist call (Or2c1 (Mus musculus)): active | odorant receptor agonist call (Or5ar1 (Mus musculus)): inactive

c1ccccc1
odorant receptor agonist call (Or1m1 (Mus musculus)): inactive | odorant receptor agonist call (Or2c1 (Mus musculus)): inactive | odorant receptor agonist call (Or5ar1 (Mus musculus)): inactive

CCOC(=O)C(C)C
odorant receptor agonist call (Or1m1 (Mus musculus)): inactive | odorant receptor agonist call (Or2c1 (Mus musculus)): inactive | odorant receptor agonist call (Or5ar1 (Mus musculus)): inactive

CCC(=O)C(=O)CC
odorant receptor agonist call (Or1m1 (Mus musculus)): inactive | odorant receptor agonist call (Or2c1 (Mus musculus)): active | odorant receptor agonist call (Or5ar1 (Mus musculus)): inactive
